Results: article PMC9933477 (ACS Omega, 2023)
Converted amounts (≈) assume the structure as drawn.

Tests used:
U937 cells = U937 cells activated with LPS plus TNFα, RT-PCR of proinflammatory genes; assay type: cell-based, human; conditions: 1 μM, 24 h, compared to cells exposed only to LPS plus TNFα
GPBAR1 = biological target: T1, GPBAR1 (Homo sapiens, UniProt Q8TDU6); assay: Luciferase reporter assay; assay type: cell-based
T1 sequence (Q8TDU6 1-330): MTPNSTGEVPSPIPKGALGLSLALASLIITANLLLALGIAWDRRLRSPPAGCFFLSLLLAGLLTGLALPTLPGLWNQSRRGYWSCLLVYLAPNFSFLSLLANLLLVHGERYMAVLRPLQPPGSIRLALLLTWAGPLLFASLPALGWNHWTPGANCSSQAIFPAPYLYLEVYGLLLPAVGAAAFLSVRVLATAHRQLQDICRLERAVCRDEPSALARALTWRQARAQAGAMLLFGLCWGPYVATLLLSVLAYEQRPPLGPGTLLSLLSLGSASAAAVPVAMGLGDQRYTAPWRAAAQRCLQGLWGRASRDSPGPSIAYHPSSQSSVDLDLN
Method in brief: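 HEK-293T cells transfected with GPBAR1 carry a cAMP-responsive element (CRE) luciferase reporter. Single-point efficacy at 10 μM is scored against TLCA (10 μM) as 100%, as the mean of two experiments ± SD. EC50 comes from concentration-dependent CREB activation in the same transfected cells.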

RORγt = biological target: T2, RORγt (Homo sapiens, UniProt P51449); assay: Cofactor peptide recruitment assay; assay type: biochemical
T2 sequence (P51449 251-518): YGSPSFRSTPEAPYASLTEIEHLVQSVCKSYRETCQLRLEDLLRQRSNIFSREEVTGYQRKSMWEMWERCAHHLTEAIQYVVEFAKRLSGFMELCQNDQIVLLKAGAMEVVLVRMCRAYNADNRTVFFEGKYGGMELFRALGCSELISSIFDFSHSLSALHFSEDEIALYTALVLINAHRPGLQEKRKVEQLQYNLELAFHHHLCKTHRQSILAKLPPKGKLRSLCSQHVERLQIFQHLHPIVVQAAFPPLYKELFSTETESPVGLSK
Method in brief: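 Cell-free AlphaScreen measuring test compound interference with RORγt binding to SRC-1 coactivator peptide. […] Vehicle (DMSO) wells are set as 100% control and wells lacking protein as 0% control.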

[1] = Aqueous solubility measurement; assay type: physicochemical; conditions: PBS pH 7.4, pH 7.4, aqueous buffer, kinetic from dmso stock
TNBS-induced colitis = assay: Mouse model of TNBS-induced colitis; assay type: in vivo; conditions: 10, 20 or 30 mg/kg/day by gavage
Method in brief: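 C57 male mice given TNBS to induce colitis, then vehicle or test compound at 10, 20 or 30 mg/kg/day by gavage, day 0 to day 4. Read-outs: body-weight change, CDAI, colon length, colon weight/length ratio, H&E of colon sections. Colon mRNA by RT-PCR normalised to Gapdh, Tbp and Actb. Mean ± SEM of 5–10 mice/group; p<0.05 vs TNBS or untreated.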

[2] = Metabolic stability in human liver microsomes; assay type: in vitro ADME; conditions: pH 7.4

EC50 (GPBAR1) [nM]	IC50 (RORγt) [nM]	solubility at 24 h [1] [µM]	Structure (SMILES)	further results
220	1190		C[C@H](CCCOc1ccc(C(=O)O)cc1)[C@H]1CC[C@H]2[C@@H]3CC=C4C[C@@H](O)CC[C@]4(C)[C@H]3CC[C@]12C [Compound 3]	Reduction in the expression of all measured genes (IL-1β, TNFα, IL-6, CD11c) (U937 cells): 30–50%
		10 (≈ 4.62 µg/mL)	C[C@H](CCCOc1ccc(C#N)cc1)[C@H]1CC[C@H]2[C@@H]3CC=C4C[C@@H](O)CC[C@]4(C)[C@H]3CC[C@]12C [Compound 5]	
5900	107		C[C@H](CCCOc1cccc(CO)c1)[C@H]1CC[C@H]2[C@@H]3CC=C4C[C@@H](O)CC[C@]4(C)[C@H]3CC[C@]12C [Compound 7]	Damage to the colon (macroscopic analysis and H&E histology) (TNBS-induced colitis; day 0 to day 4): decreased the damage to the colon; Severity of colitis (percentage of body weight, CDAI) (TNBS-induced colitis; day 0 to day 4): relieved by 7 in a dose-dependent manner; Colon expression of IL-10 (TNBS-induced colitis; RT-PCR of colon): strong increase; Colon expression of Rorc, IL-17A, and F (TNBS-induced colitis; RT-PCR of colon): decreased the expression; microsomal CLint at 1 µM [2]: 7 µL/min/mg
		15 (≈ 6.96 µg/mL)	C[C@H](CCCOc1ccc(C#N)cc1)[C@H]1CC[C@H]2[C@@H]3CC[C@@H]4C[C@H](O)CC[C@]4(C)[C@H]3CC[C@]12C [Compound 17]	
